From ChEMBL document CHEMBL1938299, “Quinolinone-based agonists of S1P₁: use of a N-scan SAR strategy to optimize in vitro and in vivo activity” (Bioorg Med Chem Lett, 2012)
Converted amounts (≈) assume the structure as drawn.

Columns and labels:
[1] = Efflux ratio of permeability in pig LLC-PK1 cells; assay type: ADME, cell-based, Sus scrofa
How it was run: (§1)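 LLC-PK1 porcine proximal tubule cell monolayers; apparent permeability (Papp) of test compound through the cells measured, along with efflux ratio.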

[2] = target: T1, Sphingosine 1-phosphate receptor 1 (Homo sapiens, UniProt P21453); assay: Agonist activity at human S1P1 receptor expressed in human U2OS cells co-expressing eGFP assessed as receptor internalization into cytoplasm using Hoechst dye staining; assay type: functional, cell-based
[3] = target: Sphingosine 1-phosphate receptor 3 (Homo sapiens, UniProt Q99500); assay: Agonist activity at human S1P3 receptor expressed in CHO-K1 cells co-expressing Gq/i5 G-protein assessed as calcium mobilization by FLIPR assay; assay type: functional, cell-based
[4] = Intrinsic clearance in rat liver microsomes assessed per mg of protein after 30 mins; assay type: ADME, Microsome; conditions: read-out: CLH
How it was run: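 Test compound incubated with rat liver microsomes for 30 min. Percent turnover measured and used to estimate intrinsic clearance.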

[5] = Solubility of the compound in simulated intestinal fluid at pH 7.4; assay type: physicochemical
How it was run: (§2)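 Compound solubility measured separately in 0.010 M aqueous HCl, in PBS at pH 7.4, and in simulated intestinal fluid.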

[6] = Apparent permeability of the compound in pig LLC-PK1 cells; assay type: ADME, cell-based, Sus scrofa; how it was run: as §1
[7] = Solubility of the compound in 0.010 M aqueous hydrogen chloride at pH 7.4; assay type: physicochemical; conditions: in the assay text read “hydrogen chloride” for “hydrogen chloride at pH 7.4”; how it was run: as §2
[8] = target: T1, Sphingosine 1-phosphate receptor 1; assay: Agonist activity at human S1P1 receptor expressed in human U2OS cells co-expressing eGFP assessed as receptor internalization into cytoplasm using Hoechst dye staining relative to 1-(4-(6-benzylbenzofuran-2-yl)-3- fluorobenzyl)azetidine-3-carboxylic acid; assay type: functional, cell-based
[9] = Solubility of the compound in phosphate-buffered saline at pH 7.4; assay type: physicochemical; how it was run: as §2
Rattus norvegicus [10] = assay: Immunosuppressive activity in Lewis rat assessed as reduction in circulating peripheral lymphocyte count at 1 mg/kg, po after 24 hrs relative to control; assay type: functional; set-up: scale not given: the % may be the effect or the level left
How it was run: (§3)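 Female Lewis rats (N = 5/group) given a single oral dose (0.30, 1.0 or 3.0 mg/kg) in 20% Captisol or HPBCD, 1% HPMC, 1% Pluronic F68, pH 2.0 with MSA. At 24 h, blood lymphocytes were counted as percent of vehicle control and total plasma compound measured. Significance by ANOVA/Dunnett's test versus vehicle.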

[11] = Plasma concentration in Lewis rat at 1 mg/kg, po after 24 hrs; assay type: ADME, organism-based; set-up: dose 1 mg/kg, route oral; how it was run: as §3
[12] = Half life in Sprague-Dawley rat at 1 mg/kg, iv; assay type: ADME, organism-based; set-up: dose 1 mg/kg, route intravenous; conditions: in vivo
How it was run: (§4)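 Single intravenous dose of 1 mg/kg in DMSO vehicle to male Sprague–Dawley rats (N = 3/group). Clearance, steady-state volume of distribution and half-life were determined from plasma levels.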

[13] = AUC (0 to 24 hrs) in Sprague-Dawley rat at 100 mg/kg, po; assay type: ADME, organism-based; set-up: time < 24 hr, dose 100 mg/kg, route oral; conditions: plasma
Rattus norvegicus [14] = assay: Immunosuppressive activity in po dosed Lewis rat assessed as reduction in circulating peripheral lymphocyte count after 24 hrs; assay type: functional, organism-based; how it was run: as §3
Rattus norvegicus [15] = assay: AUC (0 to 24 hrs) in Sprague-Dawley rat at 3 mg/kg, po; assay type: ADME, organism-based, Plasma; set-up: time < 24 hr, dose 3 mg/kg, route oral; conditions: in vivo, 24 h
[16] = Volume of distribution at steady state in Sprague-Dawley rat at 1 mg/kg, iv; assay type: ADME, organism-based; set-up: dose 1 mg/kg, route intravenous; conditions: in vivo, read-out: Vdss; how it was run: as §4
[17] = Plasma concentration in Lewis rat at 3 mg/kg, po after 24 hrs; assay type: ADME, organism-based; set-up: dose 3 mg/kg, route oral; how it was run: as §3
[18] = Plasma protein binding in rat; assay type: ADME, cell-free; conditions: read-out: PPB (converted)
How it was run: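 Rat plasma protein binding measured in vitro, with bound and free compound separated by ultracentrifugation; reported as percent bound.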

[19] = Plasma concentration in Lewis rat at 0.3 mg/kg, po after 24 hrs; assay type: ADME, organism-based; set-up: dose 0.3 mg/kg, route oral; how it was run: as §3
Rattus norvegicus [20] = assay: Immunosuppressive activity in Lewis rat assessed as reduction in circulating peripheral lymphocyte count at 3 mg/kg, po after 24 hrs relative to control; assay type: functional; set-up: scale not given: the % may be the effect or the level left; how it was run: as §3
Rattus norvegicus [21] = assay: Oral bioavailability in Sprague-Dawley rat at 3 mg/kg; assay type: ADME, organism-based; conditions: in vivo
How it was run: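 Bioavailability in male Sprague–Dawley rats (N = 3/group), calculated from AUC0–∞ values obtained after a 1 mg/kg iv dose (DMSO vehicle) and a 3 mg/kg po dose (20% Captisol, 1% HPMC, 1% pluronic F68, pH 2.0 with MSA).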

Rattus norvegicus [22] = assay: Ratio of AUC (0 to 24 hrs) at 100 mg/kg, po to AUC (0 to 24 hrs) at 3 mg/kg, po in Sprague-Dawley rat; assay type: ADME, organism-based; conditions: in vivo
How it was run: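 Male Sprague–Dawley rats (N = 3/group) each received a single oral dose of 3 or 100 mg/kg, in 20% Captisol, 1% HPMC, 1% Pluronic F68, adjusted to pH 2.0 with MSA.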

Rattus norvegicus [23] = assay: Clearance in Sprague-Dawley rat at 1 mg/kg, iv; assay type: ADME, organism-based; set-up: dose 1 mg/kg, route intravenous; conditions: in vivo; how it was run: as §4

T1 sequence (P21453 whole entry): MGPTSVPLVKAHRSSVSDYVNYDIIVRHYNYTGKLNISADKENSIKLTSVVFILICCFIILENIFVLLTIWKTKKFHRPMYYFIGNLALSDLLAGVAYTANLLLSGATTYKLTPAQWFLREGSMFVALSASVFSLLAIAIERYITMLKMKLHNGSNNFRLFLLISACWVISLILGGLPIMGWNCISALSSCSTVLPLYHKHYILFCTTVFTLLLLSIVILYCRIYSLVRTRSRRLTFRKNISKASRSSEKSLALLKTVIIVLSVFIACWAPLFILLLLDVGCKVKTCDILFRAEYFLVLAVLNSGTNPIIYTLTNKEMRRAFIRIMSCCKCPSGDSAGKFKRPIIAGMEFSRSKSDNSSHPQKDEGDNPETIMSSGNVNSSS
Sphingosine 1-phosphate receptor 3, sequence (Q99500 whole entry): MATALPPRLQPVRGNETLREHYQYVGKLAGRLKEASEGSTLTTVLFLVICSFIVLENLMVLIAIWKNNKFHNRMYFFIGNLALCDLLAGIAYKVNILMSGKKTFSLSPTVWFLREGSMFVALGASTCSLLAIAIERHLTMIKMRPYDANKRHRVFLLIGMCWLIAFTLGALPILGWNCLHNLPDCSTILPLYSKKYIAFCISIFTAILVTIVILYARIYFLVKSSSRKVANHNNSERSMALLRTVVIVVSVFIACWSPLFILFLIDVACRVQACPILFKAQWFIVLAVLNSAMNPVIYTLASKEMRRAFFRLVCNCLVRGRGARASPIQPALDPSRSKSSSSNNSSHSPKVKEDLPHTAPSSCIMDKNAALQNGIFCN

Row | efflux ratio [1] | EC50 [2] [µM] | EC50 [3] [µM] | microsomal CLint [4] [µL/min/mg] | solubility [5] [µg/mL] | Papp [6] [×10⁻⁶ cm/s] | solubility [7] [µg/mL] | Efficacy [8] [%] | solubility [9] [µg/mL] | concentration at 24 h [11] [ng/mL] | SMILES | Activity (Rattus norvegicus [10]) [%] | other results
1 | 1 | 0.029 | > 2.5 | < 14 | 6.1 (≈ 14.4 µM) | 3.4 | < 1 | 120 | 2.6 (≈ 6.14 µM) | 140 | Cn1cc(C(=O)Nc2ccc(-c3ccccc3)c(C(F)(F)F)c2)c(=O)c2ccncc21 | -36 | 
2 | 1.4 | 4.1 | > 2.5 | < 14 |  | 16 |  | 86 |  |  | Cn1cc(C(=O)Nc2ccc(-c3ccccc3)c(C(F)(F)F)c2)c(=O)c2ncccc21 |  | 
3 | 1 | 0.2 | > 2.5 | 15 | 6.7 (≈ 15.8 µM) | 16 | 120 (≈ 283 µM) | 100 | < 1 | 150 | Cn1cc(C(=O)Nc2ccc(-c3ccccn3)c(C(F)(F)F)c2)c(=O)c2cnccc21 | -32 | 

The next lines start with the compound.

Row | SMILES | efflux ratio [1] | EC50 [2] [µM] | EC50 [3] [µM] | microsomal CLint [4] [µL/min/mg] | solubility [5] [µg/mL] | Papp [6] [×10⁻⁶ cm/s] | solubility [7] [µg/mL] | Efficacy [8] [%] | solubility [9] [µg/mL] | concentration at 24 h [11] [ng/mL] | Activity (Rattus norvegicus [10]) [%] | other results
4 | Cn1cc(C(=O)Nc2ccc(-c3ccccc3)c(C(F)(F)F)c2)c(=O)c2cccnc21 | 1.7 | 0.19 | > 2.5 | < 14 | 5.9 (≈ 13.9 µM) | 2.2 | < 1 | 100 | < 1 |  |  | 
5 | Cn1cc(C(=O)Nc2ccc(-c3ccccc3)c(C(F)(F)F)c2)c(=O)c2cnccc21 | 0.8 | 0.024 | > 2.5 | < 14 | 4.9 (≈ 11.6 µM) | 5.7 | < 1 | 100 | < 1 | 350 | -64 | half-life [12]: 41 h; AUC(0-t) at 24 h [13]: 31000 ng·h/mL; Activity (Rattus norvegicus [14]): Dose-dependent effect; AUC (Rattus norvegicus [15]): 5100 ng·h/mL; Vd [16]: 9.2 L/kg; concentration at 24 h [17]: 1100 ng/mL; fraction unbound [18]: 0.08; concentration at 24 h [19]: 96 ng/mL; Activity (Rattus norvegicus [20]): -64%; F (Rattus norvegicus [21]): 95%; Ratio AUC (Rattus norvegicus [22]): 6; CL (Rattus norvegicus [23]): 2.67 mL/min/kg
6 | Cn1nc(C(=O)Nc2ccc(-c3ccccc3)c(C(F)(F)F)c2)c(=O)c2ccccc21 | 1.2 | 0.041 | > 2.5 | < 14 | 12 (≈ 28.3 µM) | 2.3 | < 1 | 130 | 1.6 (≈ 3.78 µM) | 9.7 | 6 | 
7 | COc1ccncc1C(=O)NC(=O)Nc1ccc(-c2ccccc2)c(C(F)(F)F)c1 |  |  | > 25 |  | 16 (≈ 38.5 µM) | 2.3 | 17 (≈ 40.9 µM) |  | 6.6 (≈ 15.9 µM) | 63 | -78 | 
8 | Cn1cc(C(=O)Nc2cnc(-c3ccccc3)c(C(F)(F)F)c2)c(=O)c2ccccc21 | 1.9 | 2.9 | > 2.5 | < 14 | 13 (≈ 30.7 µM) | 11 | < 1 | 170 | < 1 |  |  | 
9 | CCCCCCCCCCCCC/C=C/[C@@H](O)[C@@H](N)COP(=O)(O)O |  | 0.018 |  |  |  |  |  | 91 |  |  |  | 
10 | Cn1cc(C(=O)Nc2ccc(-c3ccncc3)c(C(F)(F)F)c2)c(=O)c2ccccc21 | 1.5 | 0.45 | > 2.5 | 44 | 12 (≈ 28.3 µM) | 15 | 6.4 (≈ 15.1 µM) | 110 | 7.9 (≈ 18.7 µM) |  |  | 
